We go through two compounds from paper PMC2861480 (Molecular bioSystems, 2009).

One test relates to zebrafish embryos. As to conditions: for CE (effective concentration to cause no-eyes phenotype): zebrafish embryos.
A further test addresses GSK3β (Homo sapiens, UniProt P49841). Kind of test: Kinase profiling. It is filed as biochemical, mammalian. As to conditions: 5 μM 3F8 in 1% DMSO; panel of 22 kinases.
Test [1] relates to β-catenin–TCF activity in 293T cells. Kind of test: In vitro β-catenin–TCF assay. It is filed as cell-based. As to conditions: 4 μM 3F8 added to the medium, 18 h. The gist of the method:
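293T cells in 24-well plates were transfected with 200 ng superTOPflash reporter plasmid plus 20 ng Renilla luciferase (RLTK) control plasmid. Test compound was added 24 h after transfection and left for 18 h. Cell extracts were assayed sequentially for firefly and Renilla luciferase in a dual-luciferase system, and firefly readings were normalized to Renilla.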

Where only a bound is given, the exact number is not on record here.

GSK3β, sequence (P49841 whole entry): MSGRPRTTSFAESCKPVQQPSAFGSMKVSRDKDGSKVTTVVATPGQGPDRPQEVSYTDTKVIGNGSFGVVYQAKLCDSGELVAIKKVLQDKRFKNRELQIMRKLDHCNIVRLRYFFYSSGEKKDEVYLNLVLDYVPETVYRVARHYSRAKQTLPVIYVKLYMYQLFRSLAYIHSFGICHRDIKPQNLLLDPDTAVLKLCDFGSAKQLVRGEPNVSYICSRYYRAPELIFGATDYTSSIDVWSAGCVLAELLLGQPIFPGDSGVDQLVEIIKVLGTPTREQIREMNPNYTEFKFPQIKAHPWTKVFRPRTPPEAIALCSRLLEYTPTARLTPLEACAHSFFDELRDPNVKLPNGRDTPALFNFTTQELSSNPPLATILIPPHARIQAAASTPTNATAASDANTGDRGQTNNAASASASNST

Take `CCc1nc2c(c3cc(OC)c(OC)cc13)C(=O)NC2=O` [3F8, 5-ethyl-7,8-dimethoxy-1H-pyrrolo[3,4-c]-isoquinoline-1,3-(2H)-dione]: in the test with zebrafish embryos (2 days of treatment, washed out, scored by 5 dpf), the “no-eyes embryos that developed a forebrain and eyes after removal of compound” value is given as 22%. In addition, the “concentration giving no-eyes phenotype in all embryos” value with zebrafish embryos (treated at the 2-cell stage) stood at 3.75 µM. In addition, the “concentration required for effect on brain development” value in the test on zebrafish embryos (treated at the 2-somite stage (after gastrulation), no effect at highest dose) was > 75 µM. Further, the “concentration required for no-eyes phenotype” value in the test on zebrafish embryos (treated at the shield stage) was 11.25 µM. Moreover, the “CE (effective concentration to cause no-eyes phenotype)” value with zebrafish embryos amounted to 7.5 µM. The “inhibition of GSK3β activity” value at GSK3β was determined as 91%. Moreover, the “luciferase read out increase (superTOPflash)” value in test [1] is listed as “approximately 15 fold”.

For the compound `COC(=O)c1ccc[cH-]1.O=C1NC(=O)c2c1c1cccnc1c1[n-]c3c(Br)cc(O)cc3c21.[CH+]=O.[Ru]` [GSK-3 inhibitor XV, reference compound], the “CE (effective concentration to cause no-eyes phenotype)” value with zebrafish embryos came out at 1 µM.
